The values below come from ChEMBL document CHEMBL1131877, “Structure-activity relationship of short-chain sphingoid bases as inhibitors of sphingosine kinase” (Bioorg Med Chem Lett, 1999).

In general, inhibition refers to the drop in the measured response relative to a control, in per cent. High values mean a response far below the control, low ones a response near the control.

This assay has as its system HEK293. In words: Inhibitory activity against sphingosine kinase expressed in HEK293 cells at 10 uM. It is filed as cell-based. As to conditions: Homo sapiens. The procedure, abridged:
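Sphingosine kinase from cytosolic fractions of HEK 293 cells transfected to overexpress the enzyme (0.125 μg). Substrate D-erythro-sphingosine 10 μM in Triton X-100 (0.25% final), with [³²P]ATP (10 μCi, 1 mM) and MgCl₂ 10 mM. Analogues tested at 10 μM. After 10 min at 37 °C, sphingosine-1-phosphate formation measured. Activity given as % of vehicle-only control; means ± S.D.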
`CCCCCCCCC[C@H](O)[C@@H](N)CO` had an inhibition of 50%. To `CCCCCCCC(F)/C=C/[C@@H](N)CO` (stereo partly drawn) belongs 80%; to `CCCCCCCCCCCCC/C=C/[C@@H](O)[C@H](CO)N(C)C`, 47%; to `CCCCCCC/C=C/[C@@H](O)[C@@H](N)CO`, 69%. Turning to `N[C@@H](CO)[C@@H](O)/C=C/c1ccccc1`, the inhibition was found to be 79%.

For `N[C@@H](CO)[C@@H](O)CCc1ccccc1`, the inhibition worked out at 72%. The molecule `CCCCCCC/C=C/[C@H](F)[C@@H](N)CO` gave an inhibition of 82%. In the case of `N[C@@H](CO)[C@H](O)/C=C/c1ccccc1`, the inhibition came out at 77%. In the case of `N[C@@H](CO)[C@@H](F)CCc1ccccc1` it was 62%. In the case of `CCCCCCCCC[C@H](F)[C@@H](N)CO` it was 68%. Regarding `CCCCCCC/C=C/[C@H](O)[C@@H](N)CO`, the inhibition was 70%. To `CCCCCCCCC[C@@H](O)[C@@H](N)CO` belongs 48%; to `N[C@@H](CO)[C@H](O)CCc1ccccc1`, 59%.
